Results published in ChEMBL document CHEMBL2040780, “Antiarrhythmic properties of phenylpiperazine derivatives of phenytoin with α₁-adrenoceptor affinities” (Bioorg Med Chem, 2012).
Blank lines part the entries; values can stand above or below the compound they belong to. The source made the active and inactive calls. No cut-off for these calls is given here.

Key:
Rattus norvegicus [1] = test: Antiarrhythmic activity in Wistar rat assessed as protection against adrenaline-induced extrasystoles at 2.5 to 10 mg/kg, iv administered 15 mins prior to adrenaline-challenge; assay type: functional, organism-based; conditions: Heart
How it was run: (§1)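 Szekeres model in male Wistar rats anaesthetised with thiopental (60 mg/kg ip). Test compound given iv in water (2.5–10 mg/kg) 15 min before adrenaline 20 µg/kg iv. Scored for extrasystoles, bigeminy and mortality; activity means no premature beats and inhibited arrhythmia versus controls.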

Rattus norvegicus [2] = test: Cardiotoxicity in Wistar rat assessed as effect on QRS interval at 2.5 mg/kg, iv after 15 mins; assay type: toxicity, organism-based; design: dose 2.5 mg/kg, route intravenous; conditions: in vivo, 0.25 h
How it was run: (§2)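 Male Wistar rats (180–250 g), anaesthetised with thiopental 60 mg/kg ip. Compound given iv in water at 10 mg/kg, or at a lower starting dose of 5 or 2.5 mg/kg. Standard lead II ECG recorded at 50 mm/s just before dosing and at 1, 5 and 15 min after. Heart rate and P–Q, Q–T and QRS intervals were read. n=6 per group, mean ± SEM, one-way ANOVA.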

Rattus norvegicus [3] = test: Antiarrhythmic activity in iv dosed Wistar rat assessed as protection against adrenaline-induced arrhythmia administered 15 mins prior to adrenaline-challenge; assay type: functional; conditions: Heart; how it was run: as §1
[4] = target: T1, Adrenergic receptor alpha-1 (Rattus norvegicus, UniProt P15823+P23944+P43140); test: Displacement of [3H]prazosin from alpha1 adrenoceptor in rat cerebral cortex after 30 mins by microbeta scintillation counting; assay type: tissue-based
T1 sequence (P15823 whole entry): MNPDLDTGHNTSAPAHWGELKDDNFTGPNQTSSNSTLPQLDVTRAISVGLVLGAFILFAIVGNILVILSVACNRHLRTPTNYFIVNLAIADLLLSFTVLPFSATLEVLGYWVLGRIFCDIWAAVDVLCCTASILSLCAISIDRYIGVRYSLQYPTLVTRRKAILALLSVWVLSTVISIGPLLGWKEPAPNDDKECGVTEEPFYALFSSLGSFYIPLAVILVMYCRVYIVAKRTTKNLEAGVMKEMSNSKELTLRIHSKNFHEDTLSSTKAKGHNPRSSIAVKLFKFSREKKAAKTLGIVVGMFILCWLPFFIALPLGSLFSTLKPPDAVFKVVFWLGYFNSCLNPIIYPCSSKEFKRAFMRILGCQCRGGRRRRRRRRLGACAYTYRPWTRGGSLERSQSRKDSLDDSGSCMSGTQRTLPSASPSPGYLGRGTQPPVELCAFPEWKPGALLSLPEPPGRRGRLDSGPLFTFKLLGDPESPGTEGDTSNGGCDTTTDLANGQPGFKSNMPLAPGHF
T1 sequence (P23944 whole entry): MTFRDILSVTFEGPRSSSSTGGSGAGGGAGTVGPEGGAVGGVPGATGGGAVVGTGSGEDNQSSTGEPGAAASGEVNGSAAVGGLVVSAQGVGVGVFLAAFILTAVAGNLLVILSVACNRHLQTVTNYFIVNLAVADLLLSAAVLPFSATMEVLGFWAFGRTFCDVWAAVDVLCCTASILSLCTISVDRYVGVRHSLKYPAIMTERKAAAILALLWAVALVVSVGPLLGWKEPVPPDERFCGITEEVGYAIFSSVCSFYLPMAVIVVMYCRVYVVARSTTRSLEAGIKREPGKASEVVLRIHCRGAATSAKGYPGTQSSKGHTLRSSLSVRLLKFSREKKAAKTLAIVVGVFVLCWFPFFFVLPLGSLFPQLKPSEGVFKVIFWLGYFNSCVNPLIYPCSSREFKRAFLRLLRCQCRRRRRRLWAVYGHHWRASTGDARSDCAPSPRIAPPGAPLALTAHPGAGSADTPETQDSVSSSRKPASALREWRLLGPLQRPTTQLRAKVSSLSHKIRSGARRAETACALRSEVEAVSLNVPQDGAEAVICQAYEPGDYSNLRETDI
T1 sequence (P43140 whole entry): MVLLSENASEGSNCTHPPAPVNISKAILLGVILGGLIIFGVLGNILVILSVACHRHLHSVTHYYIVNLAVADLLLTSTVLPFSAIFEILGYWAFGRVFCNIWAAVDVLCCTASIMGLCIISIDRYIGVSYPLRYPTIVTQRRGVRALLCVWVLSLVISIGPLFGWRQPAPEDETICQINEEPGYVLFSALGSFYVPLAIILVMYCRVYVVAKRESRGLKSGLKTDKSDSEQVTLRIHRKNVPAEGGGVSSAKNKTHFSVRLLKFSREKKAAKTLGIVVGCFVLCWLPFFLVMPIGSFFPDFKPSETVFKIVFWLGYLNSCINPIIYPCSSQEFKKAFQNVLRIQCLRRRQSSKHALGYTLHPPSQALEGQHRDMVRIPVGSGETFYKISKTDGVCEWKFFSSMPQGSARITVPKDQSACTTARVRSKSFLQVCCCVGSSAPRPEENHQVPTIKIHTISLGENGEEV
How it was run: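 Rat cerebral cortex homogenised in ice-cold 50 mM Tris-HCl (pH 7.6 at 25 °C), washed twice at 20000×g and resuspended at 10 mg wet weight/ml. Incubated with [3H]prazosin (19.5 Ci/mmol) and test compound for 30 min at 25 °C. Nonspecific binding defined with 10 µM phentolamine. GF/B filtration, scintillation counting, three-parameter logistic competition fit.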

Rattus norvegicus [5] = test: Cardiotoxicity in Wistar rat assessed as effect on Q-T interval at 2.5 mg/kg, iv after 1 min; assay type: toxicity, organism-based; design: dose 2.5 mg/kg, route intravenous; conditions: in vivo; how it was run: as §2
Rattus norvegicus [6] = test: Cardiotoxicity in Wistar rat assessed as effect on P-Q interval at 2.5 mg/kg, iv after 5 mins; assay type: toxicity, organism-based; design: dose 2.5 mg/kg, route intravenous; conditions: in vivo; how it was run: as §2
Rattus norvegicus [7] = test: Antiarrhythmic activity in Wistar rat assessed as effect on heart beat at 2.5 mg/kg, iv after 15 mins; assay type: functional; how it was run: as §2
Rattus norvegicus [8] = test: Cardiotoxicity in Wistar rat assessed as effect on Q-T interval at 2.5 mg/kg, iv after 5 mins; assay type: toxicity, organism-based; design: dose 2.5 mg/kg, route intravenous; conditions: in vivo; how it was run: as §2
Rattus norvegicus [9] = test: Cardiotoxicity in Wistar rat assessed as effect on QRS interval at 2.5 mg/kg, iv after 5 mins; assay type: toxicity, organism-based; design: dose 2.5 mg/kg, route intravenous; conditions: in vivo; how it was run: as §2
Rattus norvegicus [10] = test: Hypotensive activity in normotensive Wistar rat assessed as decrease in diastolic blood pressure at 2.5 to 10 mg/kg, iv after 1 min measured up to 60 mins; assay type: organism-based, Artery; design: dose 2.5-10 mg/kg, route intravenous; conditions: in vivo
How it was run: (§3)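 Right carotid artery cannulated with heparin-saline-filled tubing for blood pressure recording. After 5 min stabilisation, compound injected iv into the caudal vein (2.5–10 mg/kg, 1 ml/kg). Systolic and diastolic pressure followed for 60 min. n=6 per group, mean ± SEM, one-way ANOVA.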

Rattus norvegicus [11] = test: Cardiotoxicity in Wistar rat assessed as effect on P-Q interval at 2.5 mg/kg, iv after 15 mins; assay type: toxicity, organism-based; design: dose 2.5 mg/kg, route intravenous; conditions: in vivo, 0.25 h; how it was run: as §2
Rattus norvegicus [12] = test: Hypotensive activity in normotensive Wistar rat assessed as decrease in systolic blood pressure at 2.5 to 10 mg/kg, iv after 1 min measured up to 60 mins; assay type: organism-based, Artery; design: dose 2.5-10 mg/kg, route intravenous; conditions: in vivo; how it was run: as §3
Rattus norvegicus [13] = test: Antiarrhythmic activity in Wistar rat assessed as effect on heart beat at 2.5 mg/kg, iv after 5 mins; assay type: functional; how it was run: as §2
Rattus norvegicus [14] = test: Antiarrhythmic activity in Wistar rat assessed as effect on heart beat at 2.5 mg/kg, iv after 1 min; assay type: functional; how it was run: as §2
Rattus norvegicus [15] = test: Cardiotoxicity in Wistar rat assessed as effect on QRS interval at 2.5 mg/kg, iv after 1 min; assay type: toxicity, organism-based; design: dose 2.5 mg/kg, route intravenous; conditions: in vivo; how it was run: as §2
Rattus norvegicus [16] = test: Antiarrhythmic activity in barium chloride-induced Wistar rat arrhythmia model assessed as protection against mortality at 2.5 to 10 mg/kg, iv administered 15 mins prior to barium chloride-challenge; assay type: functional, organism-based; conditions: Heart
How it was run: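 Szekeres model in male Wistar rats. Activity is gradual disappearance of arrhythmia with restored sinus rhythm; protection against disturbances and death scored. Groups of 6 animals.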

Rattus norvegicus [17] = test: Cardiotoxicity in Wistar rat assessed as effect on Q-T interval at 2.5 mg/kg, iv after 15 mins; assay type: toxicity, organism-based; design: dose 2.5 mg/kg, route intravenous; conditions: in vivo, 0.25 h; how it was run: as §2
Rattus norvegicus [18] = test: Antiarrhythmic activity in Wistar rat assessed as protection against adrenaline-induced bigeminy at 2.5 to 10 mg/kg, iv administered 15 mins prior to adrenaline-challenge; assay type: functional, organism-based; conditions: Heart; how it was run: as §1
Rattus norvegicus [19] = test: Cardiotoxicity in Wistar rat assessed as effect on P-Q interval at 2.5 mg/kg, iv after 1 min; assay type: toxicity, organism-based; design: dose 2.5 mg/kg, route intravenous; conditions: in vivo; how it was run: as §2
Rattus norvegicus [20] = test: Antiarrhythmic activity in iv dosed Wistar rat assessed as protection against adrenaline-induced extrasystoles administered 15 mins prior to adrenaline-challenge; assay type: functional, organism-based; conditions: Heart; how it was run: as §1
Rattus norvegicus [21] = test: Antiarrhythmic activity in iv dosed Wistar rat assessed as protection against adrenaline-induced bigeminy administered 15 mins prior to adrenaline-challenge; assay type: functional, organism-based; conditions: Heart; how it was run: as §1

Ki [4]: 4.7 nM
pKi [4]: 8.33
Structure (SMILES): COc1ccccc1N1CCN(CCCCN2C(=O)N(C)C(=O)C2(c2ccccc2)c2ccccc2)CC1.Cl
Activity (Rattus norvegicus [1]): Active
Activity (Rattus norvegicus [2]): 22 ms
ED50 (Rattus norvegicus [3]): 0.1 mg/kg
Activity (Rattus norvegicus [5]): 83 ms
Activity (Rattus norvegicus [6]): 51 ms
Activity (Rattus norvegicus [7]): 346 min⁻¹
Activity (Rattus norvegicus [8]): 81 ms
Activity (Rattus norvegicus [9]): 22 ms
Activity (Rattus norvegicus [10]): Toxic
Activity (Rattus norvegicus [11]): 49 ms
Activity (Rattus norvegicus [12]): Toxic
Activity (Rattus norvegicus [13]): 333 min⁻¹
Activity (Rattus norvegicus [14]): 338 min⁻¹
Activity (Rattus norvegicus [15]): 22 ms
Activity (Rattus norvegicus [16]): Active
Activity (Rattus norvegicus [17]): 86 ms
Activity (Rattus norvegicus [18]): Active
Activity (Rattus norvegicus [19]): 50 ms

Structure (SMILES): CC(C)NCC(O)COc1cccc2ccccc12 (configuration not stated)
Activity (Rattus norvegicus [20]): Active
Activity (Rattus norvegicus [21]): Active
